The source of these data is ChEMBL document CHEMBL1765015, “Discovery of a potent and efficacious peptide derivative for δ/μ opioid agonist/neurokinin 1 antagonist activity with a 2',6'-dimethyl-L-tyrosine: in vitro, in vivo, and NMR-based structural studies” (J Med Chem, 2011).

In series [1] the target is T1, Delta-type opioid receptor (Homo sapiens, UniProt P41143). Put plainly: Displacement of [3H]DPDPE from human delta opioid receptor expressed in mouse HN9.10 cells. In kind it is cell-based.
T1 sequence (P41143 whole entry): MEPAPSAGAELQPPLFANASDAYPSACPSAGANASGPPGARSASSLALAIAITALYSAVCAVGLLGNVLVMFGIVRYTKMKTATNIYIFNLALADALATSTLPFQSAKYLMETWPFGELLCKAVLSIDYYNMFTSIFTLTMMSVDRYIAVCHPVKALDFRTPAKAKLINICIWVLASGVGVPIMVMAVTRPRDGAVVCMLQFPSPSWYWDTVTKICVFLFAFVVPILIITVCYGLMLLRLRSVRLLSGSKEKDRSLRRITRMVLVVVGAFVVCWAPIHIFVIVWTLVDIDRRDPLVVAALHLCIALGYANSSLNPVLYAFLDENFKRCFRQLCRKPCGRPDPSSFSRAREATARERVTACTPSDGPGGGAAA
The target of series [2] is T2, Mu-type opioid receptor (Rattus norvegicus, UniProt P33535). Put plainly: Displacement of [3H]DAMGO from rat mu opioid receptor expressed in mouse HN9.10 cells. In kind it is cell-based.
T2 sequence (P33535 whole entry): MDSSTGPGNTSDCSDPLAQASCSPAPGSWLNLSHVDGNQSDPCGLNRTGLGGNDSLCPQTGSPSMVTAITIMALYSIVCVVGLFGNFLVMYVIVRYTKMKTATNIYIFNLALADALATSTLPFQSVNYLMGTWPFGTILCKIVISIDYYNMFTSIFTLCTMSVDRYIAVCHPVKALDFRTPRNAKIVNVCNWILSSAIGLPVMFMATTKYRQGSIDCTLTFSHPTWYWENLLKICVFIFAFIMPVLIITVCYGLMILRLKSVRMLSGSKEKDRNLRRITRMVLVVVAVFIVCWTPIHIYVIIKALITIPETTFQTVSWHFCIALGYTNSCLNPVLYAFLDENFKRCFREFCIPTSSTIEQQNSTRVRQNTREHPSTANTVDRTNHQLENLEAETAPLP
In series [3] the target is Substance-P receptor (Homo sapiens, UniProt P25103). Put plainly: Displacement of [3H]substance P from human NK1 receptor expressed in CHO cells. In kind it is cell-based.
Substance-P receptor (Homo sapiens, UniProt P25103), sequence (P25103 whole entry): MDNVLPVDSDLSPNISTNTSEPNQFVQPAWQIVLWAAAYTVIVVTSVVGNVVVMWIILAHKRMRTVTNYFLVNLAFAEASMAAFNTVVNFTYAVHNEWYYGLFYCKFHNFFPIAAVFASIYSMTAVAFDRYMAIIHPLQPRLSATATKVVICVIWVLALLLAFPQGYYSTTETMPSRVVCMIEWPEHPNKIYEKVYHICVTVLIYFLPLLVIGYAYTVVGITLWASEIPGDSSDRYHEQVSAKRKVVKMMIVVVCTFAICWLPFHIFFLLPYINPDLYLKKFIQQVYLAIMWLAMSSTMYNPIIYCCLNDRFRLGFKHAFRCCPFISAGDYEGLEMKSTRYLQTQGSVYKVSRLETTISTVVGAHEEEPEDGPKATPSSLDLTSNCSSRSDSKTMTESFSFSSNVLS
Series [4] addresses Substance-P receptor (Rattus norvegicus, UniProt P14600). Briefly: Displacement of [3H]substance P from rat NK1 receptor expressed in CHO cells. In kind it is cell-based.
In series [5] the target is Delta-type opioid receptor (Mus musculus, UniProt P32300). Briefly: Agonist activity at delta opioid receptor in mouse vas deferens assessed as inhibition of electrically-stimulated muscle contraction. In kind it is functional, tissue-based.
Delta-type opioid receptor (Mus musculus, UniProt P32300), sequence (P32300 whole entry): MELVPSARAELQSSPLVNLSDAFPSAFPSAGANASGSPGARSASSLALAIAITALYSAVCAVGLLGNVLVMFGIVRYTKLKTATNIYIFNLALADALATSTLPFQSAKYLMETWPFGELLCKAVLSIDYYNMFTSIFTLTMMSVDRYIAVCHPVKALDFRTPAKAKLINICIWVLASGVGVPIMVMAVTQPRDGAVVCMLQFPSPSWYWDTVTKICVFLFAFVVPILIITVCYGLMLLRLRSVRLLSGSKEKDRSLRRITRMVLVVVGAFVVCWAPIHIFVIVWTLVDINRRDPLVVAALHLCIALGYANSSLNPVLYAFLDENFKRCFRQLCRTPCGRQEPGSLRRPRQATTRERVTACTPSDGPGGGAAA
Series [6] deals with Mu-type opioid receptor (Cavia porcellus, UniProt P97266). Briefly: Agonist activity at mu opioid receptor in guinea pig ileum assessed as inhibition of electrically-stimulated muscle contraction. In kind it is functional, tissue-based.
Mu-type opioid receptor (Cavia porcellus, UniProt P97266), sequence (P97266 whole entry): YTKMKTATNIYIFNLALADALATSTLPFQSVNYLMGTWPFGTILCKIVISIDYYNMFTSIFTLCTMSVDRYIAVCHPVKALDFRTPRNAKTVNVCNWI
Series [7] concerns the target Substance-P receptor (Cavia porcellus) (UniProt P30547). Briefly: Antagonist activity at NK1 receptor in guinea pig ileum assessed as inhibition of substance P-induced muscle contraction. In kind it is functional, tissue-based.
Series [8] concerns the target T1, Delta-type opioid receptor. Put plainly: Agonist activity at human opioid delta receptor expressed in mouse HN9.10 cells assessed as [35S]GTPgammaS binding. In kind it is functional, cell-based. In outline: (§1)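 [35S]GTPγS binding on membranes of HN9.10 cells stably expressing human DOR or rat MOR, about 1 pmol receptor/mg membrane protein. logEC50 from non-linear regression of at least two independent experiments in duplicate; EC50 is the antilog. Emax given as percent stimulation.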

Series [9] concerns the target T1, Delta-type opioid receptor. Put plainly: Agonist activity at human opioid delta receptor expressed in mouse HN9.10 cells assessed as [35S]GTPgammaS binding relative to control. In kind it is functional, cell-based. In short, it runs like this:
as §1

Series [10] deals with T2, Mu-type opioid receptor. Put plainly: Agonist activity at rat mu opioid receptor expressed in mouse HN9.10 cells assessed as [35S]GTPgammaS binding. In kind it is functional, cell-based.
Another series relates to Plasma. Put plainly: Metabolic stability in rat plasma after up to 6 hrs. In kind it is ADME, cell-free. In short, it runs like this: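 DMSO stock diluted 1000-fold into rat plasma, giving 50 μg/mL final, and incubated at 37 °C. Aliquots taken at 1, 2, 4 and 6 h, proteins precipitated with acetonitrile, and remaining parent measured by HPLC. Three independent experiments, mean ± SD; half-life calculated.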

The target of series [11] is Mu-type opioid receptor (Rattus norvegicus) (UniProt P33535). Briefly: Agonist activity at rat mu opioid receptor expressed in mouse HN9.10 cells assessed as [35S]GTPgammaS binding relative to control. In kind it is functional, cell-based. In short, it runs like this:
as §1

A further series concerns Rattus norvegicus. Put plainly: Antinociceptive activity in Sprague-Dawley rat assessed as time required to maximum activity on reduction in infrared heat-induced paw withdrawal latency at 10 ug administered intrathecally. In kind it is functional. In outline:
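Male Sprague-Dawley rats (200-225 g) fitted with a lumbar intrathecal catheter under ketamine/xylazine and given 5-7 days recovery. Dose of 10 μg in 5 μL i.t., followed by air bubble and saline flush. Radiant heat applied to left hind paw after 20 min acclimation, with 33.0 s cutoff. Baseline taken 30 min before dosing; […], mean ± SEM.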

Structures are written as SMILES.

Substance-P receptor (Rattus norvegicus, UniProt P14600), sequence (P14600 whole entry): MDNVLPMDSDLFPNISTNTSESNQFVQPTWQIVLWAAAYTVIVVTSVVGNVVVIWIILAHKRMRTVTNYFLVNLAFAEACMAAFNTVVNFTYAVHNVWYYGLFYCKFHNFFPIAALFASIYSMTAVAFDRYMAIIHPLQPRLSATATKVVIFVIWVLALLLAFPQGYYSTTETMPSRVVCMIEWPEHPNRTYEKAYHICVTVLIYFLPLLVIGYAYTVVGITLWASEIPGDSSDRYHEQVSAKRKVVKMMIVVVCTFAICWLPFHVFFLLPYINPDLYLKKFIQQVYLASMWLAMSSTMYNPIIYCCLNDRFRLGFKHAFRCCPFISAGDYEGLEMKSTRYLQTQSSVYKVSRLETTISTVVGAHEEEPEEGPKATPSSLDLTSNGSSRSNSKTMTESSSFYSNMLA
Substance-P receptor (Cavia porcellus), sequence (P30547 whole entry): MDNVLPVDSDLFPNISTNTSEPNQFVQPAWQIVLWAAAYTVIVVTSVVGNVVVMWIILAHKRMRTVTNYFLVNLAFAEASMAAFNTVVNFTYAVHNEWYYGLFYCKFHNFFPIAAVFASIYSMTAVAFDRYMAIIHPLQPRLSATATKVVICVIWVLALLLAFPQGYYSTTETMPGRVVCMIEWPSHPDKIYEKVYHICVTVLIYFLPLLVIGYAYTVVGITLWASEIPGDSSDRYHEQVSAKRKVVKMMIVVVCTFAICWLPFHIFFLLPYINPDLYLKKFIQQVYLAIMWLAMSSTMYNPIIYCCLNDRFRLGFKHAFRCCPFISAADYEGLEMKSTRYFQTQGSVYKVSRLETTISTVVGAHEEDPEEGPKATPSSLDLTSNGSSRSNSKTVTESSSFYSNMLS
Mu-type opioid receptor (Rattus norvegicus), sequence (P33535 whole entry): as the sequence (P33535 whole entry) above

For the compound `CCCC[C@H](NC(=O)[C@H](Cc1ccccc1)NC(=O)CNC(=O)[C@@H](C)NC(=O)[C@@H](N)Cc1c(C)cc(O)cc1C)C(=O)N1CCC[C@H]1C(=O)N[C@@H](CC(C)C)C(=O)N[C@@H](Cc1c[nH]c2ccccc12)C(=O)N(C)Cc1cc(C(F)(F)F)cc(C(F)(F)F)c1`, the IC50 in series [1] was 0.977 nM; at Mu-type opioid receptor [2], 3.31 nM; at Substance-P receptor [3], 0.468 nM; at Substance-P receptor [4], 30.9 nM; in series [5], 14 nM; at Mu-type opioid receptor [6], 110 nM. In [7], the Ke is 6.1 nM. Further, the EC50 in series [8] (read-out: EC50) was 2.3 nM; in series [8] (read-out: pEC50 (converted)) it was 7.08 nM; at Mu-type opioid receptor [10] (read-out: EC50), 8 nM. Moreover, the Emax in series [9] was 49%.
In the case of `CSCC[C@H](NC(=O)[C@H](Cc1ccccc1)NC(=O)CNC(=O)[C@@H](C)NC(=O)[C@@H](N)Cc1c(C)cc(O)cc1C)C(=O)N1CCC[C@H]1C(=O)N[C@@H](CC(C)C)C(=O)N[C@@H](Cc1c[nH]c2ccccc12)C(=O)NCc1cc(C(F)(F)F)cc(C(F)(F)F)c1`, the IC50 in series [1] was 0.38 nM; on Mu-type opioid receptor [2], 4.27 nM; on Substance-P receptor [3] it was 0.0182 nM; at Substance-P receptor [4], 5.13 nM. In addition, the Ke in series [7] was determined as 7.5 nM. Further, the Stability result with Plasma is “Stable”.
For the compound `CCCC[C@H](NC(=O)[C@H](Cc1ccccc1)NC(=O)CNC(=O)[C@@H](C)NC(=O)[C@@H](N)Cc1c(C)cc(O)cc1C)C(=O)N1CCC[C@H]1C(=O)N[C@@H](CC(C)C)C(=O)N[C@@H](Cc1c[nH]c2ccccc12)C(=O)NCc1ccc(OC)c(OC)c1`, the IC50 was 0.316 nM in [1]; 0.631 nM at Mu-type opioid receptor [2]; 2 nM on Substance-P receptor [3]; 891 nM on Substance-P receptor [4]; 8.8 nM in series [5]; 23 nM on Mu-type opioid receptor [6]. The Ki in series [1] amounted to 0.15 nM; at Substance-P receptor [3], 0.95 nM; on Substance-P receptor [4] it was 320 nM. Further, the Ke in [7] is 24 nM. In addition, the EC50 in [8] (read-out: EC50) was 0.6 nM; at Mu-type opioid receptor [10] (read-out: EC50), 0.72 nM; at Mu-type opioid receptor [10] (read-out: pEC50 (converted)), 0.955 nM. Further, the figures for the maximal effect (Emax) in series [9] and in series [11] were 42% and 48%, respectively.
Take `CSCC[C@H](NC(=O)[C@H](Cc1ccccc1)NC(=O)CNC(=O)[C@@H](C)NC(=O)[C@@H](N)Cc1ccc(O)cc1)C(=O)N1CCC[C@H]1C(=O)N[C@@H](CC(C)C)C(=O)N[C@@H](Cc1c[nH]c2ccccc12)C(=O)NCc1cc(C(F)(F)F)cc(C(F)(F)F)c1`: in the series with Rattus norvegicus, the Time is given as 15 min.
On to `CCCC[C@H](NC(=O)[C@H](Cc1ccccc1)NC(=O)CNC(=O)[C@@H](C)NC(=O)[C@@H](N)Cc1c(C)cc(O)cc1C)C(=O)N1CCC[C@H]1C(=O)N[C@@H](CC(C)C)C(=O)N[C@@H](Cc1c[nH]c2ccccc12)C(=O)NCc1cccc(C(F)(F)F)c1`, for which the IC50 is 8.51 nM in [1]; 2.19 nM at Substance-P receptor [3]; 389 nM at Substance-P receptor [4]; 8.7 nM in [5]; 22 nM at Mu-type opioid receptor [6]. The Ki at Substance-P receptor [3] worked out at 1 nM; on Substance-P receptor [4], 140 nM. Also, the Ke in [7] was found to be 14 nM. Besides, the values for the EC50 in [8] (read-out: EC50) and in series [8] (read-out: pEC50 (converted)) were 0.2 nM and 0.437 nM, respectively. In addition, the values for the Emax in series [9] and in [11] were 50% and 17%, respectively.
As to `CCCC[C@H](NC(=O)[C@H](Cc1ccccc1)NC(=O)CNC(=O)[C@@H](C)NC(=O)[C@@H](N)Cc1c(C)cc(O)cc1C)C(=O)N1CCC[C@H]1C(=O)N[C@@H](CC(C)C)C(=O)N[C@@H](Cc1c[nH]c2ccccc12)C(=O)NCc1cc(C(F)(F)F)cc(C(F)(F)F)c1`, the figures for the IC50 (in series [1]; on Substance-P receptor [3]) were 24 nM and 0.166 nM, respectively. In series [7], the Ke turned out to be 13 nM. Moreover, the EC50 in series [8] (read-out: pEC50 (converted)) is 0.126 nM.
For `CN1CC[C@]23c4c5ccc(O)c4O[C@H]2[C@@H](O)C=C[C@H]3[C@H]1C5` [MORPHINE], in the series on Rattus norvegicus, the Time was determined as 20 min.
